The target of experiment [1] is T1, S-adenosylmethionine synthetase (MAT 1 and MAT 2) (Rattus norvegicus, UniProt P13444+P18298). Put plainly: Inhibition constant of ATP varied compound was measured on MT variant methionine adenosyltransferase in rat ascitic hepatoma cells. The format is cell-based. The gist of the method:
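M-T variant; MgATP varied at six to eight levels, (0.5-4.0)×KM, with L-[methyl-14C]methionine fixed at 120 μM; two inhibitor levels plus uninhibited control. Duplicate 10-min incubations at 37 °C in pH 8.2 Tris/KCl/MgCl2/DTT. Stopped with HClO4-methionine; labelled product bound to phosphocellulose discs, scintillation counted; no-ATP blanks. Ki by replotting double-reciprocal slopes/intercepts.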

The target of experiment [2] is T1, S-adenosylmethionine synthetase (MAT 1 and MAT 2). Put plainly: Inhibition constant of Met varied compound was measured on M-2 variant methionine adenosyltransferase in rat kidney. An outline of the steps:
(§1)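 L-[methyl-14C]methionine varied at six to eight levels, (0.5-4.0)×KM, with MgATP fixed at 2 mM for both M-2 and M-T; two inhibitor levels plus control. Incubations run in duplicate for 10 min at 37 °C, pH 8.2 Tris buffer with KCl, MgCl2 and DTT. Product on phosphocellulose discs counted by scintillation; no-ATP blanks. Ki from replots of double-reciprocal slopes/intercepts.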

Experiment [3] shares this target. Nature of the experiment: Inhibition constant of Met varied compound was measured on MT variant methionine adenosyltransferase in rat ascitic hepatoma cells. Format: cell-based. An outline of the steps:
as §1

Experiment [4] has the same target. Nature of the experiment: Inhibition constant of ATP varied compound was measured on M-2 variate methionine adenosyltransferase in rat kidney. The gist of the method:
(§2)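 Rat M-2 enzyme; MgATP varied at six to eight levels, (0.5-4.0)×KM, with L-[methyl-14C]methionine fixed at 60 μM; two inhibitor levels plus no-inhibitor control. 10 min, 37 °C, pH 8.2 Tris/KCl/MgCl2/DTT buffer, duplicates. Acid-stopped; product on phosphocellulose discs counted by scintillation; no-ATP blanks. Ki from slope/intercept replots of double-reciprocal plots.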

Experiment [5] shares this target. Nature of the experiment: Inhibition constant of ATP varied compound was measured on M-2 variate Methionine adenosyltransferase in rat kidney. The gist of the method:
as §2

Experiment [6] shares this target. Put plainly: Inhibition constant of Met varied compound was measured on M-2 variant Methionine adenosyltransferase in rat kidney. An outline of the steps: as §1

Take `Nc1ncnc2c1ncn2[C@@H]1O[C@H](C(CCOP(=O)(O)OP(=O)(O)NP(=O)(O)O)SCCC(N)C(=O)O)[C@@H](O)[C@H]1O` (stereo partly specified): the Ki came out at 810 nM in experiment [1], 2100 nM in experiment [2], 1500 nM in experiment [3] and 440 nM in experiment [4].
Regarding `Nc1ncnc2c1ncn2[C@@H]1O[C@H]([C@@H](CNP(=O)(O)OP(=O)(O)OP(=O)(O)O)SCCC(N)C(=O)O)[C@@H](O)[C@H]1O` (stereo partly specified), the Ki in experiment [1] is 270 nM; in experiment [2], 3000 nM; in experiment [3], 2300 nM; in experiment [4], 360 nM.
Turning to `Nc1ncnc2c1ncn2[C@@H]1O[C@H]([C@H](CSCCC(N)C(=O)O)OP(=O)(O)OP(=O)(O)NP(=O)(O)O)[C@@H](O)[C@H]1O` (stereo partly specified), the Ki is 210 nM in experiment [1], 130 nM in experiment [5], 650 nM in experiment [6] and 670 nM in experiment [3].
For `Nc1ncnc2c1ncn2[C@@H]1O[C@H](CC(CSCC[C@H](N)C(=O)O)OP(=O)(O)OP(=O)(O)NP(=O)(O)O)[C@@H](O)[C@H]1O` (stereo partly specified), the Ki in experiment [1] came out at 630 nM; in experiment [2], 2200 nM; in experiment [3], 2700 nM; in experiment [4] it was 390 nM.

These data come from ChEMBL document CHEMBL1124309, “Toward the synthesis of isozyme-specific enzyme inhibitors. Potent inhibitors of rat methionine adenosyltransferases. Effect of one-atom elongation of the ribose-P alpha bridge in two covalent adducts of L-methionine and beta,gamma-imido-ATP” (J Med Chem, 1988).
